Experiment [1] addresses 11-beta-hydroxysteroid dehydrogenase 1 (Mus musculus) (UniProt P50172). The experiment can be described thus: Inhibition of mouse 11beta-HSD1 expressed in HEK293 cell microsomes assessed as inhibition of [3H]cortisone conversion to [3H]cortisol at 1 uM by scintillation proximity assay. The following applies: Microsome. The method in brief:
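Primary single-concentration screen in the SPA. Mouse 11β-HSD1 HEK-293 stable-transfectant microsomes are incubated with NADPH and [3H]cortisone, and [3H]cortisol is captured by antibody-coupled protein A SPA beads. Inhibitory ratio is the average of two determinations, with deviation from the average of 10% of the average value.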
On the technique in general: In a scintillation proximity assay essentially only radioactivity close to the scintillant gives light.

The species entered for the next experiment is Homo sapiens. Kind of experiment: selectivity ratio of IC50 for human 11beta-HSD2 to IC50 for human 11beta-HSD1. In short, it runs like this: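 Ratio of 11β-HSD2 IC50 to 11β-HSD1 IC50 for the same species (mouse or human). Both IC50s come from microsome-based scintillation proximity assays, averaged over at least two independent experiments with at least duplicate wells per concentration. Only compounds exceeding 50% inhibition in the primary screen were evaluated.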

Experiment [2] concerns the target 11-beta-hydroxysteroid dehydrogenase 1 (Mus musculus, UniProt P50172). Kind of experiment: Inhibition of mouse 11beta-HSD1 expressed in HEK293 cell microsomes assessed as inhibition of [3H]cortisone conversion to [3H]cortisol by scintillation proximity assay. Further details: species or system Microsome. The method in brief:
(§1)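 Enzyme source: microsomal fraction from HEK-293 cells stably transfected with 11β-HSD1 (human or mouse), incubated with NADPH and [3H]cortisone. The [3H]cortisol product is captured by a monoclonal antibody on protein A-coated SPA beads. IC50 is averaged over at least two independent experiments, at least duplicate per concentration.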

The target of experiment [3] is 11-beta-hydroxysteroid dehydrogenase 1 (Homo sapiens, UniProt P28845). Kind of experiment: Inhibition of human 11beta-HSD1 expressed in HEK293 cell microsomes assessed as inhibition of [3H]cortisone conversion to [3H]cortisol by scintillation proximity assay. Further details: species or system Microsome. In short, it runs like this: as §1
The target of experiment [4] is T1, 11-beta-hydroxysteroid dehydrogenase type 2 (Homo sapiens, UniProt P80365).
T1 sequence (P80365 whole entry): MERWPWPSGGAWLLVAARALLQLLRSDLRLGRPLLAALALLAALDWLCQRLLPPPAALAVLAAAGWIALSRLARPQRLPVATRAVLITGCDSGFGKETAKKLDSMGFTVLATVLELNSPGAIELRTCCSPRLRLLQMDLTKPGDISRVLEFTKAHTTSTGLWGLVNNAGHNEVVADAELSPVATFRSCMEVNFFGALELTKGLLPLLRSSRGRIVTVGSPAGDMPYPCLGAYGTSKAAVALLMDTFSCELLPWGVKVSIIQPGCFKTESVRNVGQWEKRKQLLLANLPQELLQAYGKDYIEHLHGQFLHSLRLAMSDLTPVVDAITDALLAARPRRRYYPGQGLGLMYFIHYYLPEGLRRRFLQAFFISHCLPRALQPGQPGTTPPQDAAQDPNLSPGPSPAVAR
The experiment can be described thus: Inhibition of human 11beta-HSD2.

As usually defined, the inhibition is the percentage by which the read-out fell short of the control. One may read the IC50 as the concentration that gives 50% inhibition.

Sequence of 11-beta-hydroxysteroid dehydrogenase 1 (Mus musculus) (P50172 whole entry, looked up): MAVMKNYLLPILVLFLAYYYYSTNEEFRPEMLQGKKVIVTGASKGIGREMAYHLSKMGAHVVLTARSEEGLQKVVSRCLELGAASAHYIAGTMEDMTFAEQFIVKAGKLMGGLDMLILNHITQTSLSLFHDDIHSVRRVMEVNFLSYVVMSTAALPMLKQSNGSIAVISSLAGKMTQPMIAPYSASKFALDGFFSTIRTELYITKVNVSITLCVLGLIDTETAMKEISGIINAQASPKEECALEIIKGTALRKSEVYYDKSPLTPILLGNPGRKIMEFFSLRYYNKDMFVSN
Sequence of 11-beta-hydroxysteroid dehydrogenase 1 (Mus musculus, UniProt P50172) (P50172 whole entry): as the sequence (P50172 whole entry, looked up) above
Sequence of 11-beta-hydroxysteroid dehydrogenase 1 (Homo sapiens, UniProt P28845) (P28845 whole entry): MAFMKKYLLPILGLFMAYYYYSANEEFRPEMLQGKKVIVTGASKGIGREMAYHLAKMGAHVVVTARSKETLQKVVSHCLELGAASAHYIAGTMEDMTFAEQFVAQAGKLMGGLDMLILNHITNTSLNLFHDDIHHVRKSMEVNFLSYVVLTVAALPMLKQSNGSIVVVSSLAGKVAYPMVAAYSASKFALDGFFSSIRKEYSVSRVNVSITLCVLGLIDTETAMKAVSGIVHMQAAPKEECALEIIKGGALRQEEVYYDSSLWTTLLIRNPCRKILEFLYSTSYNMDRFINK

As for `C=C1C(=O)[C@@]23CC[C@H]4[C@@](C)(CCC[C@@]4(C)C(=O)O)[C@@H]2[C@@H](O)C[C@H]1C3`, in experiment [1], the inhibition was found to be 25.3%.
Consider `C=C1[C@H]2C[C@H](O)[C@H]3[C@]4(C)CCC[C@@](C)(NC(=O)NC5CCCCC5)[C@H]4CC[C@]3(C2)[C@@H]1O`, for which, in experiment [1], the inhibition amounted to 16.3%. The Ratio IC50 in the experiment filed under Homo sapiens is above 605. Also, the IC50 in experiment [2] was above 1 µM; in experiment [3] it was 0.165 µM; in experiment [4] it was above 100 µM.
As to `C=C1[C@H]2C[C@H](O)[C@H]3[C@]4(C)CCC[C@@](C)(NC(=O)N5CCOCC5)[C@H]4CC[C@]3(C2)[C@@H]1O`, the inhibition in experiment [1] stood at 21.4%.
Still for that read-out and setting: in the case of `C=C1[C@H]2C[C@H](O)[C@H]3[C@]4(C)CCC[C@@](C)(NC(=O)N5CCCC5)[C@H]4CC[C@]3(C2)[C@@H]1O` it was 9.21%.
As to `C=C1[C@H]2C[C@H](O)[C@H]3[C@]4(C)CCC[C@@](C)(NC(=O)Nc5cccc6ccccc56)[C@H]4CC[C@]3(C2)[C@@H]1O`, the inhibition in experiment [1] was found to be 52.2%. Moreover, the Ratio IC50 in the experiment listed under Homo sapiens worked out at 6.2. For the same compound, the IC50 in experiment [2] is above 1 µM; in experiment [3], 0.266 µM; in experiment [4], 1.6 µM.
For the compound `C=C1[C@H]2C[C@H](OC(=O)c3ccc(Br)cc3)[C@H]3[C@]4(C)CCC[C@@](C)(C(=O)O)[C@H]4CC[C@]3(C2)[C@@H]1O`, the inhibition in experiment [1] stood at 32.7%.
`C=C1C[C@@]23CC[C@@H]4[C@](C)(CF)CCC[C@@]4(C)[C@@H]2CC[C@H]1C3`: the inhibition in experiment [1] was 37.7%.
In the case of `C=C1C[C@@]23CC[C@H]4[C@@](C)(CCC[C@@]4(C)NC(=O)Nc4ccc(F)cc4)[C@@H]2CC[C@H]1C3`, the inhibition in experiment [1] is 25.9%. Moreover, the Ratio IC50 in the experiment listed under Homo sapiens was above 302. In addition, the IC50 is above 1 µM in experiment [2], 0.331 µM in experiment [3] and above 100 µM in experiment [4].
With `C=C1[C@H]2C[C@H](O)[C@H]3[C@]4(C)CCC[C@@](C)(NC(=O)N5CCNCC5)[C@H]4CC[C@]3(C2)[C@@H]1O`, the inhibition in experiment [1] was found to be 12.7%.
`C=C1[C@H]2C[C@H](O)[C@H]3[C@]4(C)CCC[C@@](C)(CO)[C@H]4CC[C@]3(C2)[C@@H]1O`: in experiment [1], the inhibition was determined as 27.3%.
Turning to `C=C1[C@H]2C[C@H](O)[C@H]3[C@]4(C)CCC[C@@](C)(N=C=O)[C@H]4CC[C@]3(C2)[C@@H]1O`, the inhibition in experiment [1] came to 16.8%.
In the case of `C=C1[C@H]2C[C@H](O)[C@H]3[C@]4(C)CCC[C@@](C)(C(=O)OC)[C@H]4CC[C@]3(C2)[C@@H]1O`, the inhibition in experiment [1] worked out at 25.1%.
Still for that read-out and setting: the figure for `C=C1[C@H]2C[C@H](OC(=O)c3ccccc3)[C@H]3[C@]4(C)CCC[C@@](C)(C(=O)O)[C@H]4CC[C@]3(C2)[C@@H]1O` is 21.3%.
Same read-out and setting: in the case of `C[C@H]1[C@H]2C[C@H](O)[C@H]3[C@]4(C)CCC[C@@](C)(C(=O)O)[C@H]4CC[C@]3(C2)[C@@H]1O` it was 11.6%.
In the case of `C=C1[C@H]2C[C@H](O)[C@H]3[C@]4(C)CCC[C@@](C)(NC(=O)Nc5ccc(F)cc5)[C@H]4CC[C@]3(C2)[C@@H]1O`, in experiment [1], the inhibition was found to be 7.92%. Also, the Ratio IC50 in the experiment listed under Homo sapiens was above 402. For the same compound, the figures for the IC50 in experiment [2], in experiment [3] and in experiment [4] were above 1 µM, 0.249 µM and above 100 µM, respectively.
For the compound `C=C1[C@H]2C[C@H](O)[C@H]3[C@]4(C)CCC[C@@](C)(NC(=O)Nc5nccs5)[C@H]4CC[C@]3(C2)[C@@H]1O`, the inhibition in experiment [1] is 5.39%.
Turning to `C=C1[C@H]2C[C@H](O)[C@H]3[C@]4(C)CCC[C@@](C)(NC(=O)NC(C)(C)C)[C@H]4CC[C@]3(C2)[C@@H]1O`, the inhibition in experiment [1] was 11.3%.
With `C=C1[C@H]2CC[C@H]3[C@]4(C)CCC[C@@](C)(C(=O)O)[C@H]4CC[C@]3(C2)[C@@H]1F`, in experiment [1], the inhibition is 56%.
Consider `C=C1[C@H]2C[C@H](O)[C@H]3[C@]4(C)CCC[C@@](C)(NC(=O)Nc5ccccc5)[C@H]4CC[C@]3(C2)[C@@H]1O`, for which the inhibition in experiment [1] turned out to be 24.4%. Besides, the Ratio IC50 in the experiment listed under Homo sapiens is above 10600. In addition, the IC50 in experiment [2] was above 1 µM; in experiment [3] it was 0.0094 µM; in experiment [4], above 1000 µM.
Regarding `C=C1[C@H]2C[C@H](OC(=O)Nc3nccs3)[C@H]3[C@]4(C)CCC[C@@](C)(C(=O)O)[C@H]4CC[C@]3(C2)[C@@H]1O`, in experiment [1], the inhibition turned out to be 11.6%.
As to `C=C1[C@H]2C[C@H](OC(=O)N3CCOCC3)[C@H]3[C@]4(C)CCC[C@@](C)(C(=O)O)[C@H]4CC[C@]3(C2)[C@@H]1O`, the inhibition in experiment [1] worked out at 35.2%.
Take `C=C1[C@H]2C[C@H](O)[C@H]3[C@]4(C)CCC[C@@](C)(NC(=O)NC56CC7CC(CC(C7)C5)C6)[C@H]4CC[C@]3(C2)[C@@H]1O`: the inhibition in experiment [1] was found to be 20.8%. Also, in the experiment filed under Homo sapiens, the Ratio IC50 came out at 1.7. The IC50 is above 1 µM in experiment [2], 0.404 µM in experiment [3] and 0.7 µM in experiment [4].
As to `C=C1C[C@@]23CC[C@H]4[C@@](C)(CCC[C@@]4(C)N=C=O)[C@@H]2CC[C@H]1C3`, in experiment [1], the inhibition turned out to be 55.5%.
For `C=C1[C@H]2C[C@H](O)[C@H]3[C@]4(C)CCC[C@@](C)(NC(=O)N(C)OC)[C@H]4CC[C@]3(C2)[C@@H]1O`, the inhibition in experiment [1] was 16.1%.
In the case of `C=C1[C@@H](O)[C@@]23CC[C@H]4[C@@](C)(CCC[C@@]4(C)C(=O)O)[C@@H]2C=C[C@H]1C3`, the inhibition in experiment [1] was 19.6%.
Same read-out and setting: the figure for `C[C@@]12CCC[C@@](C)(C(=O)O)[C@H]1CC[C@]13CC(=O)[C@@H](CC[C@H]12)C3` is 19.6%; for `C=C1[C@H]2C[C@H](OC(=O)c3ccc(N(C)C)cc3)[C@H]3[C@]4(C)CCC[C@@](C)(C(=O)O)[C@H]4CC[C@]3(C2)[C@@H]1O` it is 34%; for `C=C1[C@H]2C[C@H](O)[C@H]3[C@]4(C)CCC[C@@](C)(C(=O)O)[C@H]4CC[C@]3(C2)[C@@H]1O` it is 16.5%.
For `C=C1C[C@@]23CC[C@H]4[C@@](C)(CCC[C@@]4(C)NC(=O)NC45CC6CC(CC(C6)C4)C5)[C@@H]2CC[C@H]1C3`, the inhibition in experiment [1] was 18.2%. Moreover, in the experiment listed under Homo sapiens, the Ratio IC50 is above 246. Moreover, the results for the IC50 in experiment [2], in experiment [3] and in experiment [4] were above 1 µM, 0.407 µM and above 100 µM, respectively.
Consider `C=C1C[C@@]23CC[C@H]4[C@@](C)(CCC[C@@]4(C)NC(=O)Nc4nccs4)[C@@H]2CC[C@H]1C3`, for which, in experiment [1], the inhibition came out at 18.2%.
Still for that read-out and setting: in the case of `CC1(C)[C@@H](O)CC[C@]2(C)[C@H]3C(=O)C=C4[C@@H]5C[C@@](C)(C(=O)O)CC[C@]5(C)CC[C@@]4(C)[C@]3(C)CC[C@@H]12` it was 96.7%; in that of `C[C@@]12CCC[C@@](C)(C(=O)O)[C@H]1CC[C@@]13C[C@H](C[C@H](O)[C@@H]21)[C@]1(CO1)[C@H]3O`, 16.8%; in that of `C=C1[C@H]2C[C@H](O)[C@H]3[C@]4(C)CCC[C@@](C)(NC(=O)Nc5ccc(C(F)(F)F)cc5)[C@H]4CC[C@]3(C2)[C@@H]1O`, 3.69%.
Consider `C=C1[C@H]2C[C@H](OC(=S)SC)[C@H]3[C@]4(C)CCC[C@@](C)(C(=O)O)[C@H]4CC[C@]3(C2)[C@@H]1O`, for which the inhibition in experiment [1] worked out at 11.1%. Further, the Ratio IC50 in the experiment filed under Homo sapiens is above 130. The IC50 in experiment [2] was above 1 µM; in experiment [3] it was 0.771 µM; in experiment [4], above 100 µM.
Turning to `C=C1[C@H]2C[C@H](O)[C@H]3[C@]4(C)CCC[C@@](C)(NC(=O)NC)[C@H]4CC[C@]3(C2)[C@@H]1O`, the inhibition in experiment [1] came out at 19.4%.
`C=C1[C@H]2C[C@H](OC(C)=O)[C@H]3[C@]4(C)CCC[C@@](C)(C(=O)O)[C@H]4CC[C@]3(C2)[C@@H]1O`: in experiment [1], the inhibition came out at 12.4%. Moreover, in the experiment listed under Homo sapiens, the Ratio IC50 worked out at 1970. In addition, the IC50 was above 1 µM in experiment [2], 0.116 µM in experiment [3] and 229 µM in experiment [4].

For the origin of these results see ChEMBL document CHEMBL2401669, “Discovery and structure-activity relationships of ent-Kaurene diterpenoids as potent and selective 11β-HSD1 inhibitors: potential impact in diabetes” (Eur J Med Chem, 2013).
